Test results as given in ChEMBL document CHEMBL1148374 (J Med Chem, 2004).
Where a SMILES comes first, the peptide text is derived from it. [ ]: non-standard residue; d: D form. The star is where a group is joined. Tyr(Nα,Nα-allyl2) = C=CCN(CC=C)[C@@H](Cc1ccc(O)cc1)C(=O)*; Aib = CC(C)(N)C(=O)O

How the values were obtained:
[1] = target: T1, Delta-type opioid receptor (Homo sapiens, UniProt P41143); experiment: Inverse agonist potency at cloned human opioid receptor delta 1; type: functional
[2] = target: T1, Delta-type opioid receptor; experiment: Efficacy at cloned human opioid receptor delta 1, expressed as percent of basal binding
[3] = target: T1, Delta-type opioid receptor; experiment: Ability to inhibit agonist-stimulated (DPDPE) [35S]GTP-gamma-S, binding, using cloned human opioid receptor delta 1 expressed in CHO cells; type: functional, cell-based
How it was run: (§1)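 Agonist dose-response curves in [35S]GTPγS binding were run with and without one fixed concentration of test compound, with 10 μM GDP final. Ke = [L]/((A'/A)−1), where A' and A are agonist EC50 with and without antagonist. Mean ± SE from at least three independent experiments.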

[4] = target: Kappa-type opioid receptor (Homo sapiens) (UniProt P41145); experiment: Ability to inhibit agonist-stimulated (U69,593) [35S]GTP-gamma-S, binding, using cloned human Opioid receptor kappa 1 expressed in CHO cells; type: functional, cell-based; how it was run: as §1
[5] = target: T1, Delta-type opioid receptor; experiment: [3H]-Cl-DPDPE competition binding assay using human cloned opioid receptor delta 1
[6] = target: Mu-type opioid receptor (Homo sapiens) (UniProt P35372); experiment: Ability to inhibit agonist-stimulated (DAMGO) [35S]GTP-gamma-S, binding, using cloned human Opioid receptor mu 1expressed in CHO cells; type: functional, cell-based; how it was run: as §1
[7] = target: Opioid receptors; delta & kappa (Homo sapiens) (UniProt P41145+P41143); experiment: Selectivity ratio of agonist stimulated [35S]GTP-gamma-S, binding in cloned human kappa-opioid receptor versus delta-opioid receptor; type: functional
[8] = target: Opioid receptors; mu & delta (Homo sapiens) (UniProt P41143+P35372); experiment: Selectivity ratio of agonist stimulated [35S]GTP-gamma-S, binding in cloned human mu-opioid receptor versus delta-opioid receptor; type: functional
[9] = target: T1, Delta-type opioid receptor; experiment: Inverse agonist potency at cloned human delta-opioid receptor; type: functional
[10] = target: T1, Delta-type opioid receptor; experiment: Binding affinity towards opioid receptor delta 1 expressed in CHO cells was determined by using [3H]DPDPE as radioligand; type: cell-based

Mu-type opioid receptor (Homo sapiens), sequence (P35372 whole entry): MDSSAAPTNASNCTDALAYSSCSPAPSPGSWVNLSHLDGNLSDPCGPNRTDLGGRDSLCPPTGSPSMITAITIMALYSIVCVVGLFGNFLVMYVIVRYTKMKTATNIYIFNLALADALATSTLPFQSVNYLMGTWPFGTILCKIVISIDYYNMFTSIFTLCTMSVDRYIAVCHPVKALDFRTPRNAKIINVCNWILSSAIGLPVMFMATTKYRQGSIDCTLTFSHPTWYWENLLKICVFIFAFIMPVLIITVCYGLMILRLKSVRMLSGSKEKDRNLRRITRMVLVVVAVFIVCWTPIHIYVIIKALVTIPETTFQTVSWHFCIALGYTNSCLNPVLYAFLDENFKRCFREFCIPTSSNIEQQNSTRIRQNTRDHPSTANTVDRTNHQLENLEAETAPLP
Opioid receptors; mu & delta (Homo sapiens), sequence (P35372 whole entry, looked up): as the sequence (P35372 whole entry) above
Opioid receptors; mu & delta (Homo sapiens), sequence (P41143 whole entry, looked up): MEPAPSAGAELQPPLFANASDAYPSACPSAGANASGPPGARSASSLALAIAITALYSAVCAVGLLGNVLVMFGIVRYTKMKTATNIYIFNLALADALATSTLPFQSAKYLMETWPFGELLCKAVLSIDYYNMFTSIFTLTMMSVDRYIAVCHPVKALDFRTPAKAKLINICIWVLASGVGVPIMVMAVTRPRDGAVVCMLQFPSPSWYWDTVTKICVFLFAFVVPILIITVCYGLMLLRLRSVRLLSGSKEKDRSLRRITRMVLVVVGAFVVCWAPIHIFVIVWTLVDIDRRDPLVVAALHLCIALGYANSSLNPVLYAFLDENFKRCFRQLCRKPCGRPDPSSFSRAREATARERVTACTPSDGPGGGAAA
T1 sequence (P41143 whole entry): as the sequence (P41143 whole entry, looked up) above
Opioid receptors; delta & kappa (Homo sapiens), sequence (P41143 whole entry, looked up): as above
Opioid receptors; delta & kappa (Homo sapiens), sequence (P41145 whole entry, looked up): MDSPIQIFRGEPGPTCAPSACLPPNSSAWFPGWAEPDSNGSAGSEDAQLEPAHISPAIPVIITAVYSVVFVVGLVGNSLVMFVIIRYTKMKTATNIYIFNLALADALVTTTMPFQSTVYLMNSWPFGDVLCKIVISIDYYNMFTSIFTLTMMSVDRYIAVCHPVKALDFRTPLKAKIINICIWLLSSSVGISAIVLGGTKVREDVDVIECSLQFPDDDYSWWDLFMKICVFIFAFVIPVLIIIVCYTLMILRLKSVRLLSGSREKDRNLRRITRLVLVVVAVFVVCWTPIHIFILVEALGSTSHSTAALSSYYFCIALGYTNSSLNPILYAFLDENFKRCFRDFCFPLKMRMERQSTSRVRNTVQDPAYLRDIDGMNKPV
Kappa-type opioid receptor (Homo sapiens), sequence (P41145 whole entry): as the sequence (P41145 whole entry, looked up) above

Compound | IC50 [1] [nM] | Basal binding [2] [%] | Ke [3] [nM] | Ke [4] [nM] | Ki [5] [nM] | Ke [6] [nM] | Selectivity ratio [7] | Selectivity ratio [8] | IC50 [9] [nM] | Ki [10] [nM]
Cc1ccccc1/C=C/CN1CC[C@@](C)(c2cccc(O)c2)[C@@H](C)C1 | 2.8 | 76 | – | – | – | – | – | – | – | –
CC1CN(CCCc2ccccc2)C2C[C@H](NC(=O)C3(c4ccccc4)CCCC3)CC1(c1cccc(O)c1)C2 (stereo partly drawn) | 15.2 | 78 | 4.24 | 5.51 | 9.3 | 40.3 | 1.3 | 9.5 | – | –
CC1CN(CCCc2ccccc2)C2CC(NC(=O)C3(c4ccccc4)CCCC3)CC1(c1cccc(O)c1)C2 (racemic) | – | – | 0.55 | 3.52 | 2.1 | 12.2 | 6.4 | 22 | 2.4 | –
Oc1ccc2c3c1O[C@H]1c4[nH]c5ccccc5c4C[C@@]4(O)[C@@H](C2)N(CC2CC2)CC[C@]314 | – | – | 0.21 | 16.1 | – | 33 | – | – | – | –
C=CCN(CC=C)[C@@H](Cc1ccc(O)cc1)C(=O)NC(C)(C)C(=O)NC(C)(C)C(=O)N[C@@H](Cc1ccccc1)C(=O)N[C@@H](CC(C)C)C(=O)O ({Tyr(Nα,Nα-allyl2)}-[Aib][Aib]FL-OH) | – | – | 7.85 | 339 | – | 42 | 43 | 5.4 | – | 19.1
CC1CN(CCCc2ccccc2)C2C[C@@H](NC(=O)C3(c4ccccc4)CCCC3)CC1(c1cccc(O)c1)C2 (single isomer, unassigned; (+)) | – | – | 0.15 | 17.9 | 0.96 | 8.7 | 119 | 58 | 1.8 | –
